According to ChEMBL document CHEMBL1250553, “Synthesis, cytotoxicity and liposome preparation of 28-acetylenic betulin derivatives” (Bioorg Med Chem, 2010):
pIC50: −log10 of the molar value. The source made the active and inactive calls. The calls are words filed in the database; no cut-off is given here.

Assays:
Assay type in all cases: functional, cell-based
[1] = Cytotoxicity against human liposarcoma cells after 96 hrs by sulforhodamine B assay
Procedure, shortened: (§1)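 Human tumour cell lines in 96-well plates, exposed to test compounds for 96 h, then read by colorimetric sulforhodamine B staining. Viable cells are expressed as % of untreated controls. IC50 is taken from dose–response curves, top concentration 30 µM, as the mean of at least three independent experiments (variation generally 10%). Compounds are given as DMSO solutions or as an aqueous liposomal formulation.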

A-431 = assay: Cytotoxicity against human A431 cells after 96 hrs by sulforhodamine B assay; settings: A-431, 96 h; procedure, shortened: as §1
HCT-8 = assay: Cytotoxicity against human HCT8 cells after 96 hrs by sulforhodamine B assay; settings: HCT-8, 96 h; procedure, shortened: as §1
A549 = assay: Cytotoxicity against human A549 cells after 96 hrs by sulforhodamine B assay; settings: A549, 96 h; procedure, shortened: as §1
SW480 = assay: Cytotoxicity against human SW480 cells after 96 hrs by sulforhodamine B assay; settings: SW480, 96 h; procedure, shortened: as §1
FaDu = assay: Cytotoxicity against human FADU cells after 96 hrs by sulforhodamine B assay; procedure, shortened: as §1
DLD-1 [2] = assay: Cytotoxicity against human DLD1 cells at 30 uM after 96 hrs by sulforhodamine B assay
Procedure, shortened: (§2)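 Growth inhibition at the highest tested concentration, 30 µM, after 96 h exposure in 96-well plates. Read by SRB staining as % viable cells relative to untreated controls, from at least three independent experiments.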

8505C = assay: Cytotoxicity against human 8505C cells after 96 hrs by sulforhodamine B assay; procedure, shortened: as §1
HCT-116 = assay: Cytotoxicity against human HCT116 cells after 96 hrs by sulforhodamine B assay; settings: HCT-116, 96 h; procedure, shortened: as §1
518A2 = assay: Cytotoxicity against human 518A2 cells at 30 uM after 96 hrs by sulforhodamine B assay; procedure, shortened: as §2
HT-29 [3] = assay: Cytotoxicity against human HT-29 cells at 30 uM after 96 hrs by sulforhodamine B assay; procedure, shortened: as §2
SW-1736 = assay: Cytotoxicity against human SW1736 cells after 96 hrs by sulforhodamine B assay; settings: SW-1736, 96 h; procedure, shortened: as §1
A2780 = assay: Cytotoxicity against human A2780 cells after 96 hrs by sulforhodamine B assay; settings: A2780, 96 h; procedure, shortened: as §1
MCF7 = assay: Cytotoxicity against human MCF7 cells after 96 hrs by sulforhodamine B assay; settings: MCF7, 96 h; procedure, shortened: as §1
[4] = Cytotoxicity against human A253 cells after 96 hrs by sulforhodamine B assay; settings: A253, 96 h; procedure, shortened: as §1
HT-29 [5] = assay: Cytotoxicity against human HT-29 cells after 96 hrs by sulforhodamine B assay; settings: HT-29, 96 h; procedure, shortened: as §1
[6] = Cytotoxicity against human 518A2 cells after 96 hrs by sulforhodamine B assay; settings: 518A2, 96 h; procedure, shortened: as §1
DLD-1 [7] = assay: Cytotoxicity against human DLD1 cells after 96 hrs by sulforhodamine B assay; settings: DLD-1, 96 h; procedure, shortened: as §1

Compound | pIC50 [1] | pIC50 (A-431) | pIC50 (HCT-8) | pIC50 (A549) | pIC50 (SW480) | pIC50 (FaDu) | inhibition (DLD-1 [2]) | pIC50 (8505C) | pIC50 (HCT-116) | inhibition (518A2) | inhibition (HT-29 [3]) | pIC50 (SW-1736) | pIC50 (A2780) | pIC50 (MCF7) | pIC50 [4] | pIC50 (HT-29 [5]) | pIC50 [6] | pIC50 (DLD-1 [7])
C=C(C)[C@@H]1CC[C@]2([C@H](O)c3cnn(C)c3C(=O)OC)CC[C@]3(C)[C@H](CC[C@@H]4[C@@]5(C)CC[C@H](OC(C)=O)C(C)(C)[C@@H]5CC[C@]43C)[C@@H]12 | 4.85 | 4.91 | 4.87 | 4.61 | 5.15 | 4.75 | inactive | 4.97 | 4.69 | inactive | inactive | 4.64 | 4.90 | 4.91 | 4.80 | – | – | –
C=C(C)[C@@H]1CC[C@]2([C@H](O)c3c(C(=O)OCC)n[nH]c3C(=O)OC)CC[C@]3(C)[C@H](CC[C@@H]4[C@@]5(C)CC[C@H](OC(C)=O)C(C)(C)[C@@H]5CC[C@]43C)[C@@H]12 | 4.85 | 4.93 | 4.87 | 4.74 | 4.94 | 4.86 | inactive | 4.92 | 4.85 | – | – | 4.72 | 4.88 | 4.95 | 4.88 | 4.77 | 4.79 | –
C=C(C)[C@@H]1CC[C@]2([C@H](O)c3nn[nH]c3C(=O)OC)CC[C@]3(C)[C@H](CC[C@@H]4[C@@]5(C)CC[C@H](OC(C)=O)C(C)(C)[C@@H]5CC[C@]43C)[C@@H]12 | 4.74 | 4.78 | 4.86 | 4.76 | 4.83 | 4.82 | – | 4.81 | 4.81 | – | – | 4.93 | 4.87 | 4.83 | 4.99 | 4.74 | 4.83 | 4.81
C=C(C)[C@@H]1CC[C@]2([C@@H]3OC(=O)C=C3N3CCCC3)CC[C@]3(C)[C@H](CC[C@@H]4[C@@]5(C)CC[C@H](OC(C)=O)C(C)(C)[C@@H]5CC[C@]43C)[C@@H]12 | 5.22 | 5.68 | 6.30 | 5.11 | 5.24 | 5.20 | – | 5.28 | 5.68 | – | – | 5.39 | 5.66 | 5.43 | 5.34 | 5.41 | 5.33 | 5.27
C=C(C)[C@@H]1CC[C@]2([C@H](O)/C=C\CO)CC[C@]3(C)[C@H](CC[C@@H]4[C@@]5(C)CC[C@H](OC(C)=O)C(C)(C)[C@@H]5CC[C@]43C)[C@@H]12 | 4.73 | 4.91 | 5.00 | 4.89 | 4.75 | 4.97 | – | 4.75 | 4.98 | – | – | 5.05 | 4.90 | 4.71 | 4.83 | 4.80 | 4.69 | 4.91
C=C(C)[C@@H]1CC[C@]2([C@H](O)C3=C(C(=O)OC)C(C(=O)OCC)N=N3)CC[C@]3(C)[C@H](CC[C@@H]4[C@@]5(C)CC[C@H](OC(C)=O)C(C)(C)[C@@H]5CC[C@]43C)[C@@H]12 (stereo not given in full) | 4.70 | 5.12 | 5.00 | 4.83 | 5.11 | 5.00 | inactive | 5.05 | 5.01 | – | – | 4.79 | 5.04 | 5.10 | 4.90 | 4.92 | 4.67 | –
C=C(C)[C@@H]1CC[C@]2([C@@H]3OC(=O)C=C3NC3CC3)CC[C@]3(C)[C@H](CC[C@@H]4[C@@]5(C)CC[C@H](OC(C)=O)C(C)(C)[C@@H]5CC[C@]43C)[C@@H]12 | 5.24 | 5.54 | 5.72 | 5.18 | 5.10 | 5.22 | – | 5.22 | 5.49 | – | – | 5.41 | 5.60 | 5.40 | 5.38 | 5.29 | 5.21 | 5.33
